An excerpt weighted towards active compounds, which were near 2.1% of everything screened.
M5 antag: blocks acetylcholine activation of human M5 receptor; CHO-hM5 cells, Fluo-8 calcium fluorescence, ACh EC80; actives 0.59% (n = 360,000); inhibition, % at 3 µM;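 active = inhibition above a per-plate cutoff, the mean of that plate's test compounds plus 3 SD, cut at about 27% in these data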;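 note: 0% = acetylcholine EC80 with DMSO and 100% = DMSO without agonist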
Target sequence (P08912 whole entry, looked up): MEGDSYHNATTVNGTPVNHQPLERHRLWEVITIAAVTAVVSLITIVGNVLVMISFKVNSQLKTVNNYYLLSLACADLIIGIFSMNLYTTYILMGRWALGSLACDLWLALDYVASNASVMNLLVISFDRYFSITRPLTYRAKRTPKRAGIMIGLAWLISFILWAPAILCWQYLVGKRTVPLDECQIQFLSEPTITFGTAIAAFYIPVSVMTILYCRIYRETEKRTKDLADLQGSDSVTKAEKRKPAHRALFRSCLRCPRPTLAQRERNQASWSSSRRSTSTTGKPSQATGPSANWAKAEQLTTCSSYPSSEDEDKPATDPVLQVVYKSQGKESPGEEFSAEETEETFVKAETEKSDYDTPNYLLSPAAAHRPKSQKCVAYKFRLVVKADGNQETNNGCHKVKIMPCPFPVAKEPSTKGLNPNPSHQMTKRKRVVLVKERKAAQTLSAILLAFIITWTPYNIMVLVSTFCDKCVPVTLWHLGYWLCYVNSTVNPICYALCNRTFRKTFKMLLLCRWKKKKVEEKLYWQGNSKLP
M5 ag: agonists of human muscarinic M5 receptor (CHRM5) | CHO-K1 hM5 cells, Fluo-8 calcium fluorescence; 0% DMSO wells, 100% maximal acetylcholine response | activation, % at 3 µM | actives 0.19% (n = 360,000) | AID 624037;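 active = activation above the run's mean over test compounds plus 3 SD, cut at about 23% in these data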;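 note: signal is peak over basal fluorescence ratio across the kinetic read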
CHRM1 agonist: agonists of human M1 muscarinic receptor. P11229. CHO-K1 hM1, Fluo-8 calcium fluorescence, agonist mode; 0% DMSO, 100% acetylcholine EC100. activation, % at 3 µM. actives 0.33% (n = 360,000). AID 588814;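 active = activation above the run's mean compound activation plus 3 SD, cut at about 16% in these data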;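 note: peak over basal fluorescence ratio within a 140 s kinetic read after compound addition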
M5 PAM: positive allosteric modulators of human muscarinic M5 receptor | P08912 | CHO-K1 hM5, Fluo-8 calcium, ACh EC20 PAM; 0% = ACh EC20, 100% = ACh EC100 | activation, % at 3 µM | actives 0.3% (n = 360,000) | AID 624038;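 active = activation above the run cutoff, the mean activation of all test compounds plus 3 SD, cut at about 18% in these data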
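System: CHO-K1 cell line with stable human muscarinic M5 receptor expression | Also added: EC20 acetylcholine as agonist stimulus | Compound: One concentration, 3 µM final (nominal) | Timing: Fluo-8 loading 80 min at 37 °C plus 30 min room temperature | Measured by: Fluo-8 calcium dye fluorescence, kinetic read | Read-out basis: % activation, ACh-normalized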
CHRM1 antagonist: antagonists of human M1 muscarinic receptor; inhibition, % at 3 µM; P11229; CHO-K1 hM1, Fluo-8 calcium fluorescence, ACh EC80 antagonist; AID 588852; actives 1.3% (n = 360,000);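 active = percent inhibition above its own plate's cutoff, namely the mean of that plate's compound wells plus 3 SD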;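 note: peak over basal fluorescence ratio during 140 s after agonist addition; 0% = ACh EC80 plus DMSO and 100% = DMSO alone without agonist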
CHRM1 PAM: potentiates human M1 receptor response to acetylcholine; P11229; CHO-K1 hM1, Fluo-8 calcium fluorescence, ACh EC20; 0% = ACh EC20, 100% = maximal ACh; activation, % at 3 µM; actives 0.088% (n = 360,000); AID 588819; in the data active = activation above about 19%, passing the limit was not always enough
* marks the source's active call; other numbers are inactive results; x = no result shown.

SMILES	M5 antag	M5 ag	CHRM1 agonist	M5 PAM	CHRM1 antagonist	CHRM1 PAM
O=C(c1cccc(S(=O)(=O)N2CCOCC2)c1)N1CCC(Cc2ccccc2)CC1	1.4	0.9	-5.8	-1.6	-7.0	9.2
COc1cc(OC)cc(C(=O)N2CCN(C3CCC(C)CC3)CC2)c1 (configuration not stated)	-6.5	-21.1	-8.1	7.8	31.5*	-20.3
Cc1cccc(C)c1-c1ccc(CN2C(CC(C)C)C(=O)N(Cc3cn(CCO)nn3)CCS2(=O)=O)cc1 (configuration not stated)	10.6	2.7	-3.0	-12.5	28.7*	-9.2
CCc1nonc1NC(=O)c1oc2ccc(C)cc2c1C	13.1	-3.8	-5.2	-4.0	44.8*	-9.2
Cc1cc(/C=C2\C(=N)N3N=C(C(C)C)SC3=NC2=O)c(C)n1Cc1ccccc1	11.4	0.7	2.5	-3.6	-10.2	4.3
CCOC(=O)N1CCC(NC(=O)c2sc(-n3cccc3)nc2C)CC1	5.0	-0.3	-3.7	-4.9	-1.2	2.5
Cc1ccc(S(=O)(=O)N2C[C@@H]3[C@H]4CC[C@H](C4)[C@@H]3[C@@H](C)C2CC(=O)c2ccccc2)cc1 (some centres not stated)	-7.2	-0.2	-2.2	-0.7	-0.7	0.0
O=[N+]([O-])c1ccc2c(c1)C(O)n1ncnc1S2 (configuration not stated)	-1.4	-2.2	-2.9	4.9	9.5	-0.8
CCCCC(CC)CN=C(N)NC(N)=NCCCCCCN=C(N)NC(N)=NCC(CC)CCCC (configuration not stated)	13.3	-2.0	58.0*	-18.4	88.3*	-25.3
Cc1cc(C)cc(OCC(O)CN2CCC(CN3C(=O)c4cccc5cccc(c45)C3=O)CC2)c1 (configuration not stated)	23.8	-10.5	2.4	-30.7	47.9*	-19.9
CCCCCn1c(N2CCN(Cc3ccccc3)CC2)nc2c1c(=O)[nH]c(=O)n2C	3.0	-8.0	-5.0	-4.8	7.5	-1.6
O=C(COC(=O)c1ccc(S(=O)(=O)N2CCCC2)cc1)Nc1ccccc1Cl	2.6	0.1	-5.5	-0.4	-10.3	5.5
Cc1cc(-n2cccn2)ccc1CN1CCN(C2CCCC2)C(CCO)C1 (configuration not stated)	53.8*	-16.1	-4.0	-33.7	99.6*	-20.1
CCN(CC)CCNC(=O)Cn1nc(-c2ccc(C)cc2)ccc1=O	-4.4	-2.3	-11.7	5.0	-9.5	8.4
OCC1OC(n2cnc3c(=S)nc[nH]c32)CC1O (configuration not stated)	9.2	3.6	3.5	1.1	-16.2	8.1
CC1=C(C(=O)N(C)C)CC(CC(=O)NCCCCc2ccccc2)C(=O)N1Cc1ccc(F)cc1 (configuration not stated)	11.8	-1.0	34.5*	-2.9	8.5	-14.8
OC(c1ccccc1)(c1ccccc1)C1CCN(CCCOc2ccccc2Cl)CC1	20.7	3.1	x	-23.9	x	x
O=C(c1ccc(Br)s1)N1CCc2ccccc2C1	-3.8	-6.7	1.1	19.1*	-0.4	11.3
Cc1ccc(Cn2c(O)c(N=O)c3ccccc32)cc1	-3.5	0.9	19.6*	-6.5	-5.2	8.7
Cc1oc(-c2ccccc2F)nc1CS(=O)(=O)CC(=O)NC1CCCC1	17.4	5.8	-0.8	-17.2	33.2*	-14.0
COc1ccc(Oc2c(C)oc3c(CN(C)C)c(O)ccc3c2=O)cc1	1.7	-7.9	-14.0	-16.0	32.0*	-21.6
Cc1cccc(C(=O)NC(=S)NNC(=O)c2ccccc2Cl)c1	6.8	46.0*	91.1*	-17.0	27.4	-25.1
CC(C)CNC(=S)N1CCC(c2nc(-c3ccc(F)cc3)no2)CC1	11.5	2.1	-4.3	-21.6	33.0*	-15.4
Cc1cc(C)cc(NC(=S)NCC2CCCO2)c1 (configuration not stated)	-3.0	-4.3	-2.5	5.0	11.7*	-11.4
CC(C)CCN1CCN(Cc2cccc(-n3cccn3)c2)CC1CCO (configuration not stated)	4.4	-8.1	-7.5	-0.9	-0.1	-1.8
SMILES	M5 antag	M5 ag	CHRM1 agonist	M5 PAM	CHRM1 antagonist	CHRM1 PAM
CCOC(=O)C1CCN(C(=O)c2sc3nc(C)nc(N4CCC(C)CC4)c3c2C)CC1	-1.6	-4.3	-8.2	-4.5	-1.3	-2.1
Cc1ccccc1C(=O)OC1CCN(C)CC1	12.1	-8.5	-8.6	-20.2	35.4*	-20.5
Clc1cccc2c1Sc1ccccc1CC2N1CCNCC1 (configuration not stated)	77.7*	-3.3	-9.3	-18.6	87.9*	-26.1
COc1ccc(CCNC(=O)c2ccc(CS(=O)(=O)c3ccc(Cl)cc3)o2)cc1OC	13.1	12.4	4.3	-23.4	30.1*	-25.0
COc1cccc(N2CCN(c3ccc4nnc(CCC(=O)Nc5ncccc5C)n4n3)CC2)c1	-0.2	-4.3	-4.3	-5.2	38.3*	-15.3
CCN=C1SC(C(=O)Nc2cccc(Br)c2)CC(=O)N1CC (configuration not stated)	26.1	1.9	-3.2	-21.6	29.9*	-14.9
COc1cccc(N2CCN(CC(=O)NCc3ccccc3)CC2)c1	11.7	-6.2	7.8	4.0	-14.4	5.0
CCOC(=O)c1sc(NC(=O)c2ccc(Cl)s2)cc1C	-1.4	1.3	-4.3	-2.6	-15.9	4.2
Fc1cccc(Cl)c1CNCCCSc1ncccn1	14.2	-4.1	-8.1	-2.3	-8.4	1.3
CSc1nc(N)nc(SCC(=O)Nc2cccc(F)c2)c1C#N	42.0*	6.7	1.1	-18.5	24.5*	-10.1
O=C1NC2c3c(Cl)sc(Cl)c3C(=O)C2O1 (configuration not stated)	10.4	2.5	5.0	-2.4	-27.8	27.9*
COc1ccc2oc(C(=O)N(C)CCOc3ccccc3)c(C)c2c1	12.2	-5.1	-4.3	-9.2	23.0	-6.9
COc1ccc(CC(NC(C)=O)C(=O)NC2CCN(S(=O)(=O)c3cccc4ccccc34)CC2)cc1OC (configuration not stated)	0.3	0.2	-7.2	-3.5	1.5	2.0
COc1cccc(CNC(=O)CCc2nnc(C3CCCCC3)o2)c1	10.1	0.3	-3.8	4.0	-5.6	3.9
CCn1ncc(CN2CCCC(C(=O)c3cccc(OC(C)C)c3)C2)c1C (configuration not stated)	29.2*	-9.9	-8.9	-13.8	98.1*	-26.5
CC(C)(C)N(CC#CCC(O)(c1ccccc1)c1ccccc1)CCO	7.9	-17.2	-7.6	5.6	12.7	-14.5
CNc1cc(C)nc(N2CCOCC2)n1	28.7*	-2.8	-1.9	-18.3	-1.8	4.2
